# The source made the active and inactive calls. The calls are words filed in the database; no cut-off is given here.
# Columns and labels:
# [1] = AUC (0 to 24 hrs) in Sprague-Dawley rat at 100 mg/kg, po qd for 4 days; format: ADME, organism-based; set-up: time < 24 hr, dose 100 mg/kg, route oral; details: plasma
# [2] = Volume of distribution at steady state in Sprague-Dawley rat at 2 mg/kg, iv and 15 mg/kg, po; format: ADME, organism-based; details: in vivo, read-out: Vdss
# Summary of the method: (§1)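 Female Sprague-Dawley rats, N = 3 per route: iv 2 mg/kg in DMSO; po 15 mg/kg in 20% captisol, pH 2. Clearance expressed also as percent of liver blood flow.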
# [3] = tested on: Rattus norvegicus; assay: Immunomodulatory activity in po dosed Lewis rat assessed as reduction of circulating lymphocytes count after 24 hrs; format: functional, organism-based
# Summary of the method: (§2)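 Female Lewis rats dosed orally at 0.3, 1.0 or 3.0 mg/kg in 20% captisol, pH 2, N = 5/group. Blood lymphocyte counts and plasma concentration taken 24 h postdose. Compared with vehicle by ANOVA/Dunnett's test, P < 0.05.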
# [4] = tested on: Rattus norvegicus; assay: Immunomodulatory activity in Lewis rat assessed as reduction of circulating lymphocytes count at 0.3 mg/kg, po after 24 hrs relative to control; format: functional; summary of the method: as §2
# [5] = target: T1, Sphingosine 1-phosphate receptor 3 (Homo sapiens, UniProt Q99500); assay: Agonist activity at human S1P3 receptor expressed in CHO-K1 cells co-expressing Gq/i5 G-protein assessed as calcium mobilization by FLIPR assay; format: functional, cell-based
# Summary of the method: (§3)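 hS1P3 and Gq/i5 co-transfected into CHO-K1 cells; agonism read as Ca2+ mobilization. Percent efficacy is relative to 0.200 μM S1P, and >top concentration is reported when activity stays under 10% of control. Each value is the mean of at least two determinations.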
# [6] = Volume of distribution at steady state in cynomolgus monkey at 4 mg/kg, iv and 10 mg/kg, po; format: ADME, organism-based, Macaca fascicularis; details: in vivo, read-out: Vdss
# Summary of the method: (§4)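 Male cynomolgus monkeys, N = 3 per route: iv 4 mg/kg in 20% captisol, pH 4; po 10 mg/kg in 20% captisol with 1% pluronic F68 and 1% HPMC, pH 2. Clearance expressed also as percent of liver blood flow.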
# [7] = tested on: Rattus norvegicus; assay: Immunomodulatory activity in Lewis rat assessed as reduction of circulating lymphocytes count at 1 mg/kg, po after 24 hrs relative to control; format: functional; set-up: scale not given: the % may be the effect or the level left; summary of the method: as §2
# [8] = Half life in Sprague-Dawley rat at 2 mg/kg, iv and 15 mg/kg, po; format: ADME, organism-based; details: in vivo; summary of the method: as §1
# [9] = tested on: Rattus norvegicus; assay: Cardiotoxicity in rat assessed as effect on heart rate at 30 mg/kg, po; format: toxicity, organism-based; set-up: dose 30 mg/kg, route oral; details: in vivo
# Summary of the method: (§5)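 Telemetered rats given oral doses; heart rate and mean arterial pressure monitored to set a no-effect level.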
# [10] = tested on: Rattus norvegicus; assay: Immunosuppressive activity in delayed-type hypersensitivity Lewis rat model assessed as reduction of ovalbumin/complete Freund's adjuvant-induced ear swelling at 1 to 3 mg/kg, po qd for 10 days; format: functional, organism-based
# Summary of the method: (§6)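 Female Lewis rats dosed orally once daily for 10 days at 0.1–3.0 mg/kg in 20% captisol, pH 2 (N = 8/group; N = 4 at 3.0 mg/kg). On day 1 rats were immunized with ovalbumin plus complete Freund's adjuvant. One week later ovalbumin was injected intracutaneously into one ear. Ear-thickness change and blood lymphocytes measured 48 h after challenge; compared with vehicle by ANOVA/Dunnett's test.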
# [11] = Clearance in Sprague-Dawley rat at 2 mg/kg, iv and 15 mg/kg, po; format: ADME, organism-based; details: in vivo; summary of the method: as §1
# [12] = Clearance in cynomolgus monkey at 4 mg/kg, iv and 10 mg/kg, po; format: ADME, organism-based, Macaca fascicularis; details: in vivo; summary of the method: as §4
# [13] = tested on: Cynomolgus monkey; assay: Liver blood flow in cynomolgus monkey at 4 mg/kg, iv and 10 mg/kg, po; format: ADME, organism-based, Macaca fascicularis; details: in vivo; summary of the method: as §4
# [14] = Cmax in Sprague-Dawley rat at 100 mg/kg, po qd for 4 days; format: ADME, organism-based; set-up: dose 100 mg/kg, route oral; details: in vivo
# [15] = tested on: Rattus norvegicus; assay: Liver blood flow in Sprague-Dawley rat at 2 mg/kg, iv and 15 mg/kg, po; format: ADME, organism-based; details: in vivo; summary of the method: as §1
# [16] = Mean residence time in cynomolgus monkey at 4 mg/kg, iv and 10 mg/kg, po; format: ADME, organism-based, Macaca fascicularis; details: in vivo; summary of the method: as §4
# [17] = tested on: Rattus norvegicus; assay: Toxicity in Sprague-Dawley rat assessed as proconvulsive activity at 100 mg/kg, po qd for 4 days; format: organism-based; set-up: dose 100 mg/kg, route oral; details: in vivo, 96 h
# Summary of the method: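 Sprague-Dawley rats (N = 3) dosed orally at 100 mg/kg once daily for 4 days and observed for proconvulsive activity.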
# [18] = Oral bioavailability in Sprague-Dawley rat at 15 mg/kg; format: ADME, organism-based; details: in vivo; summary of the method: as §1
# [19] = target: T2, Sphingosine 1-phosphate receptor 1 (Homo sapiens, UniProt P21453); assay: Agonist activity at human S1P1 receptor expressed in human U2OS cells co-expressing eGFP assessed as receptor internalization after 1 hr relative to 1-(4-(6-benzylbenzofuran-2-yl)-3-fluorobenzyl)azetidine-3-carboxylic acid; format: functional, cell-based
# Summary of the method: (§7)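 hS1P1-GFP fusion expressed in U2OS cells; agonism read as receptor internalization. Percent efficacy is relative to 1.00 μM reference agonist, and >top concentration is reported when activity stays under 10% of control. Each value is the mean of at least two determinations.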
# [20] = Mean residence time in Sprague-Dawley rat at 2 mg/kg, iv and 15 mg/kg, po; format: ADME, organism-based; details: in vivo; summary of the method: as §1
# [21] = Mutagenic activity in Salmonella Typhimurium by Ames test; format: toxicity; details: salmonella enterica subsp. enterica serovar typhimurium
# [22] = tested on: Rattus norvegicus; assay: Immunosuppressive activity in delayed-type hypersensitivity Lewis rat model assessed as reduction of ovalbumin/complete Freund's adjuvant-induced ear swelling at 0.3 mg/kg, po qd for 10 days; format: functional, organism-based; set-up: dose 0.3 mg/kg; summary of the method: as §6
# [23] = Fraction unbound in rat plasma at 5 ug/ml by ultracentrifugation analysis; format: ADME, cell-free
# Summary of the method: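 Plasma protein binding determined by ultracentrifugation at 5.0 μg/mL test compound.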
# [24] = Half life in cynomolgus monkey at 4 mg/kg, iv and 10 mg/kg, po; format: ADME, organism-based, Macaca fascicularis; details: in vivo; summary of the method: as §4
# [25] = tested on: Rattus norvegicus; assay: Cardiotoxicity in rat assessed as effect on mean arterial pressure at 30 mg/kg, po; format: toxicity, organism-based, Artery; set-up: dose 30 mg/kg, route oral; details: in vivo; summary of the method: as §5
# [26] = tested on: Rattus norvegicus; assay: Immunomodulatory activity in Lewis rat assessed as reduction of circulating lymphocytes count at 3 mg/kg, po after 24 hrs relative to control; format: functional; summary of the method: as §2
# [27] = Inhibition of human cytochrome P450; format: ADME
# [28] = target: T1, Sphingosine 1-phosphate receptor 3; assay: Agonist activity at human S1P3 receptor expressed in CHO-K1 cells co-expressing Gq/i5 G-protein assessed as calcium mobilization by FLIPR assay relative to S1P; format: functional, cell-based; summary of the method: as §3
# [29] = Oral bioavailability in cynomolgus monkey at 10 mg/kg; format: ADME, organism-based, Macaca fascicularis; details: in vivo; summary of the method: as §4
# [30] = target: T2, Sphingosine 1-phosphate receptor 1; assay: Agonist activity at human S1P1 receptor expressed in human U2OS cells co-expressing eGFP assessed as receptor internalization after 1 hr; format: functional, cell-based; summary of the method: as §7
# T1 sequence (Q99500 whole entry): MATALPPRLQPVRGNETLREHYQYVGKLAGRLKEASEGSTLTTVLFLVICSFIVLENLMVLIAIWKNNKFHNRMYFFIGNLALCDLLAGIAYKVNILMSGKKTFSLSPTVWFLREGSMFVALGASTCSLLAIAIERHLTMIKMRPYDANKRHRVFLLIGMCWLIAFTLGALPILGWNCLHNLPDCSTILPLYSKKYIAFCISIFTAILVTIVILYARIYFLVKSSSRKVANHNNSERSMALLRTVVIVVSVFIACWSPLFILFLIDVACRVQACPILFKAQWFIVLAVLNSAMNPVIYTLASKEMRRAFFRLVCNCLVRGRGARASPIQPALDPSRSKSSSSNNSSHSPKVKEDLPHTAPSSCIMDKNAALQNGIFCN
# T2 sequence (P21453 whole entry, the tested form may be a part): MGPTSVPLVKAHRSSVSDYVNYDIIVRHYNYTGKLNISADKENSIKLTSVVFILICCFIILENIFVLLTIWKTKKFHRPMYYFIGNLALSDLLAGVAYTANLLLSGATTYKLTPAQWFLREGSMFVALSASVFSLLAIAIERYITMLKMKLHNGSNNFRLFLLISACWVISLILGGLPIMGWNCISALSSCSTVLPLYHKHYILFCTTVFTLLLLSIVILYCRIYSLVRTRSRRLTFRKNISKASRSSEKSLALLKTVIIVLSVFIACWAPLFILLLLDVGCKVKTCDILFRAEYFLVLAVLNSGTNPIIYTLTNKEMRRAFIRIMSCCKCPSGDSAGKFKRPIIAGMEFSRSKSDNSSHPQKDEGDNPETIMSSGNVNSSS
compound,measurement,setting,value
O=C(O)C1CN(Cc2ccc(-c3nc4cc(Cc5ccccc5F)ccc4s3)c(F)c2)C1,AUC at 24 h,[1],987 µg·h/mL
same,Vd,[2],3.3 L/kg
same,Efficacy,[3],Dose-dependent effect
same,Efficacy,[4],34%
same,EC50,[5],3470 nM
same,Vd,[6],1.6 L/kg
same,Activity,[7],63%
same,half-life,[8],450 min
same,Activity,[9],Non-toxic
same,Efficacy,[10],Active
same,clearance,[11],5.5 mL/min/kg
same,clearance,[12],8.33 mL/min/kg
same,LBF,[13],19%
same,Cmax,[14],49000 ng/mL
same,LBF,[15],10%
same,MRT,[16],3.3 h
same,Activity,[17],Non-toxic
same,bioavailability,[18],68%
same,Efficacy,[19],115%
same,MRT,[20],10 h
same,Activity,[21],Non-toxic
same,Efficacy,[22],Active
same,fraction unbound at 5 ug/ml,[23],0.021
same,half-life,[24],2110 min
same,Activity,[25],Non-toxic
same,Efficacy,[26],74%
same,inhibition (INH),[27],Not Active
same,Efficacy,[28],14%
same,bioavailability,[29],23%
O=C(O)C1CN(Cc2ccc(-c3nc4ccc(Cc5ccccc5)cc4s3)c(F)c2)C1,Efficacy,[19],84%
same,Efficacy,[28],50%
O=C(O)C1CN(Cc2ccc(-c3nc4cc(Cc5ccc(F)cc5F)ccc4s3)c(F)c2)C1,EC50,[5],1200 nM
same,EC50,[30],42 nM
same,Efficacy,[19],186%
same,Efficacy,[28],24%
O=C(O)C1CN(Cc2ccc(-c3cn4cc(Cc5ccccc5)ccc4n3)c(F)c2)C1,EC50,[5],> 25000 nM
same,EC50,[30],6720 nM
same,Efficacy,[19],115%
Cc1ccccc1Cc1ccc2sc(-c3ccc(CN4CC(C(=O)O)C4)cc3F)nc2c1,EC50,[5],2440 nM
same,Activity,[7],63%
same,EC50,[30],26 nM
same,Efficacy,[19],118%
same,Efficacy,[28],40%
Cc1cccc(Cc2ccc3sc(-c4ccc(CN5CC(C(=O)O)C5)cc4F)nc3c2)c1,EC50,[5],> 2500 nM
same,EC50,[30],54 nM
same,Efficacy,[19],92%
O=C(O)C1CN(Cc2ccc(-c3nc4cc(Cc5cccc(Cl)c5)ccc4s3)c(F)c2)C1,EC50,[5],3880 nM
same,EC50,[30],49 nM
same,Efficacy,[19],141%
same,Efficacy,[28],35%
O=C(O)C1CN(Cc2ccc(-c3nc4cc(Cc5ccccc5Cl)ccc4s3)c(F)c2)C1,EC50,[5],4880 nM
same,Activity,[7],63%
same,EC50,[30],42 nM
same,Efficacy,[19],121%
same,Efficacy,[28],41%
O=C(O)C1CN(Cc2ccc(-c3nc4cc(Cc5ccccc5)ccc4s3)c(F)c2)C1,EC50,[30],42 nM
same,Efficacy,[28],24%
O=C(O)C1CN(Cc2ccc(-n3cc4cc(Cc5ccccc5)ccc4n3)c(F)c2)C1,EC50,[5],1110 nM
same,EC50,[30],2890 nM
same,Efficacy,[19],53%
same,Efficacy,[28],43%
O=C(O)C1CN(Cc2ccc(-c3nc4cc(Cc5ccccc5)ccc4o3)c(F)c2)C1,EC50,[5],354 nM
same,EC50,[30],325 nM
same,Efficacy,[19],105%
same,Efficacy,[28],77%
O=C(O)C1CN(Cc2ccc(-c3nc4ccc(Cc5ccccc5)cc4[nH]3)c(F)c2)C1,EC50,[5],> 25000 nM
same,EC50,[30],> 6250 nM
O=C(O)C1CN(Cc2ccc(-c3nc4ccc(Cc5ccccc5)cc4o3)c(F)c2)C1,EC50,[5],542 nM
same,EC50,[30],94 nM
same,Efficacy,[19],108%
same,Efficacy,[28],87%
O=C(O)C1CN(Cc2ccc(-c3nc4cc(Cc5c(F)cccc5F)ccc4s3)c(F)c2)C1,EC50,[5],> 25000 nM
same,EC50,[30],126 nM
same,Efficacy,[19],126%
O=C(O)C1CN(Cc2ccc(-c3cc4ccc(Cc5ccccc5)cc4o3)c(F)c2)C1,EC50,[5],679 nM
same,EC50,[30],13 nM
same,Efficacy,[28],42%
O=C(O)C1CN(Cc2ccc(-c3cc4cc(Cc5ccccc5)ccc4o3)c(F)c2)C1,EC50,[5],1730 nM
same,Efficacy,[19],96%
same,fraction unbound at 5 ug/ml,[23],0.015
same,Efficacy,[28],42%
O=C(O)C1CN(Cc2ccc(-c3nc4cc(Cc5ccc(F)c(F)c5)ccc4s3)c(F)c2)C1,EC50,[5],967 nM
same,EC50,[30],30 nM
same,Efficacy,[19],151%
same,Efficacy,[28],19%
O=C(O)C1CN(Cc2ccc(-c3nc4cc(Cc5ccc(F)cc5)ccc4s3)c(F)c2)C1,EC50,[5],1910 nM
same,EC50,[30],33 nM
same,Efficacy,[19],129%
same,Efficacy,[28],37%
O=C(O)C1CN(Cc2ccc(-c3cn4ccc(Cc5ccccc5)cc4n3)c(F)c2)C1,EC50,[5],6090 nM
same,EC50,[30],741 nM
same,Efficacy,[19],110%
same,Efficacy,[28],50%
O=C(O)C1CN(Cc2ccc(-n3cc4ccc(Cc5ccccc5)cc4n3)c(F)c2)C1,EC50,[5],2710 nM
same,EC50,[30],1810 nM
same,Efficacy,[19],100%
same,Efficacy,[28],48%
O=C(O)C1CN(Cc2ccc(-c3nc4cc(Cc5ccc(Cl)cc5)ccc4s3)c(F)c2)C1,EC50,[5],> 25000 nM
same,EC50,[30],159 nM
same,Efficacy,[19],117%
O=C(O)C1CN(Cc2ccc(-c3nc4cc(Cc5cccc(F)c5)ccc4s3)c(F)c2)C1,EC50,[5],687 nM
same,EC50,[30],21 nM
same,Efficacy,[19],138%
same,Efficacy,[28],22%
Cc1ccc(Cc2ccc3sc(-c4ccc(CN5CC(C(=O)O)C5)cc4F)nc3c2)cc1,EC50,[5],1800 nM
same,EC50,[30],77 nM
same,Efficacy,[19],132%
same,Efficacy,[28],17%
